Source: ChEMBL document CHEMBL1828561, “Identification of a potent and selective free fatty acid receptor 1 (FFA1/GPR40) agonist with favorable physicochemical and in vitro ADME properties” (J Med Chem, 2011)
pEC50: −log10 of the molar value. ≈ marks a conversion by molar mass, not a printed value.

Experiments:
[1] = biological target: T1, Free fatty acid receptor 1 (Homo sapiens, UniProt O14842); assay: Agonist activity at human FFA1 receptor expressed in human 1321N1 cells assessed as calcium mobilization by fluorescence spectrophotometry; type: functional, cell-based
T1 sequence (O14842 whole entry): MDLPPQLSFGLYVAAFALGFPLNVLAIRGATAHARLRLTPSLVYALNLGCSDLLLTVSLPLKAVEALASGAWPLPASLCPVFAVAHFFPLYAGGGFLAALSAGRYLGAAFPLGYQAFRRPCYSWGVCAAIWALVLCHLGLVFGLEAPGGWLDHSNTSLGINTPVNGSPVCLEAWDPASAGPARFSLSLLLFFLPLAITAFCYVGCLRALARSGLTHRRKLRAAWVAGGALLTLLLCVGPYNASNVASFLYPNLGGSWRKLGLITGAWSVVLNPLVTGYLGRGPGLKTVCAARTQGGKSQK

[2] = biological target: T1, Free fatty acid receptor 1; assay: Agonist activity at human FFA1 receptor expressed in human 1321N1 cells assessed as calcium mobilization by fluorescence spectrophotometry relative to 10 uM TUG-20; type: functional, cell-based
Summary of the method: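 Human FFA1 stably expressed in 1321N1 cells kept under G418 selection, 30000–40000 cells/well. After 24 h, washed in Krebs-HEPES pH 7.4 and loaded 1 h at 37 °C with 1.5 μM Oregon Green 488 BAPTA-1/AM. Compound injected at 10-fold concentration at 37 °C; fluorescence ex 485/em 520 nm over 50 × 0.4 s. Efficacy as % of maximal response to 10 μM TUG-20.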

[3] = Aqueous solubility of the compound in PBS at pH 7.4; type: physicochemical
Summary of the method: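 Solubility measured in PBS at pH 7.4.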

[4] = Octanol-phosphate buffer partition coefficient, log D of the compound at pH 7.4 by HPLC analysis; type: physicochemical
[5] = Chemical stability of the compound in PBS at 37 degC for 12 days; type: physicochemical; conditions: read-out: Stability
Summary of the method: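 Stability followed in PBS at 37 °C over 12 days.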

[6] = Plasma protein binding in human; type: ADME, cell-free; conditions: read-out: PPB (converted)
Liver = assay: Metabolic stability in human liver S9 fraction; type: ADME, subcellular
CYP1A2 = biological target: T2, CYP1A2 (Homo sapiens, UniProt P05177); assay: Inhibition of CYP1A2 at 10 uM; type: ADME
T2 sequence (P05177 whole entry): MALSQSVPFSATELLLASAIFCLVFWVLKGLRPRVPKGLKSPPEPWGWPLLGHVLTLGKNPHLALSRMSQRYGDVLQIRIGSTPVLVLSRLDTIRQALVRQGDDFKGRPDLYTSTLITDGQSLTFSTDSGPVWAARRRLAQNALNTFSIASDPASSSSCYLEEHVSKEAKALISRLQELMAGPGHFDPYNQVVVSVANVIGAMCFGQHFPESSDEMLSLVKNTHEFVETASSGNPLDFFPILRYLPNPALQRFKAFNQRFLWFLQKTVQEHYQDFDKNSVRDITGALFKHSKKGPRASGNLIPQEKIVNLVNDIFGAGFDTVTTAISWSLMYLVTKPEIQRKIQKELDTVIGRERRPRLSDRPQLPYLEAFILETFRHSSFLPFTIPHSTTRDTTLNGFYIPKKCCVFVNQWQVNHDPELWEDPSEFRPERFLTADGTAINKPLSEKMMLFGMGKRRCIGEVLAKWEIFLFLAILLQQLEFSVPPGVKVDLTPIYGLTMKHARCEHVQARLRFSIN

CYP2C9 = CYP2C9 (Homo sapiens, UniProt P11712); assay: Inhibition of CYP2C9 at 10 uM; type: ADME
Chain of CYP2C9 (P11712 whole entry): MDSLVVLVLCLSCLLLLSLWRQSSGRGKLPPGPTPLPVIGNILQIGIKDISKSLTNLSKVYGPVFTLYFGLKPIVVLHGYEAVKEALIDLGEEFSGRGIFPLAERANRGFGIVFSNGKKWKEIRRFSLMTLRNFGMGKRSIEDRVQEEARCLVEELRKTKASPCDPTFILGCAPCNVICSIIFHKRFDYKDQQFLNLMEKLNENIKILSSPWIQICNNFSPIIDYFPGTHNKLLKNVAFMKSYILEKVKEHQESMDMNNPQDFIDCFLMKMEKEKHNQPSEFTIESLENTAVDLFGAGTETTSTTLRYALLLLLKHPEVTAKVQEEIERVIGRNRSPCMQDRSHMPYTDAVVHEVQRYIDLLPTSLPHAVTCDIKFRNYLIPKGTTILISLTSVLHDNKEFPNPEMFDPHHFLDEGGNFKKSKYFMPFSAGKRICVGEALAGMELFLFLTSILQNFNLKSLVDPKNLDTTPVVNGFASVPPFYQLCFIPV

CYP2C19 = CYP2C19 (Homo sapiens, UniProt P33261); assay: Inhibition of CYP2C19 at 10 uM; type: ADME
Chain of CYP2C19 (P33261 whole entry): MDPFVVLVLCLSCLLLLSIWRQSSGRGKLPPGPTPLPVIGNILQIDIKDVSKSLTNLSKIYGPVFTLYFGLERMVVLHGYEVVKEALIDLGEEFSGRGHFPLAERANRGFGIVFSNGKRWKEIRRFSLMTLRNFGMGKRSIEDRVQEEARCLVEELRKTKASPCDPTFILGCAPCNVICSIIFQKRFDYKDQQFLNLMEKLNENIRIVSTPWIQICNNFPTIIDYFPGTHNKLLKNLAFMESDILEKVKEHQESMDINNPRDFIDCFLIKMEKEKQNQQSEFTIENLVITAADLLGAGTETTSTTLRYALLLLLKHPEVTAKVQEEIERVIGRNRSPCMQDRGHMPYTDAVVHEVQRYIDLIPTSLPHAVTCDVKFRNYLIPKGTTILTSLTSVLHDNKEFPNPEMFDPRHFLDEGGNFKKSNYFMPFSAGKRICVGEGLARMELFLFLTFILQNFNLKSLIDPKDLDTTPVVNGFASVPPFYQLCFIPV

CYP2D6 = CYP2D6 (Homo sapiens, UniProt P10635); assay: Inhibition of CYP2D6 at 10 uM; type: ADME
Chain of CYP2D6 (P10635 whole entry): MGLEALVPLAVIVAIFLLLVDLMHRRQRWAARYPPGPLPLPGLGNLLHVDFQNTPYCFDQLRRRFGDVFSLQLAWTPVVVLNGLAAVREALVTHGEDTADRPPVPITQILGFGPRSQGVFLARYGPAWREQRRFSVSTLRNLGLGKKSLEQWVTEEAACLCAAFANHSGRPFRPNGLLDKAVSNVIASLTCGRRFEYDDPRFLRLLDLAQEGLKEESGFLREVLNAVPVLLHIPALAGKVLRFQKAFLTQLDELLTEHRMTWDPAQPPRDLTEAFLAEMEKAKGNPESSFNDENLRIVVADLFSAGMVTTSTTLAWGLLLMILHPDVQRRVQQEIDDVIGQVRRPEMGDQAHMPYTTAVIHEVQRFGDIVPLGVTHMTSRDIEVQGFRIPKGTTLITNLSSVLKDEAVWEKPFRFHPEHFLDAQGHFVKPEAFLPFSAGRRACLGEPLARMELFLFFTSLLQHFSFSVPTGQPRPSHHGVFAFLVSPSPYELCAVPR

CYP3A4 = CYP3A4 (Homo sapiens, UniProt P08684); assay: Inhibition of CYP3A4 at 10 uM; type: ADME
Chain of CYP3A4 (P08684 whole entry): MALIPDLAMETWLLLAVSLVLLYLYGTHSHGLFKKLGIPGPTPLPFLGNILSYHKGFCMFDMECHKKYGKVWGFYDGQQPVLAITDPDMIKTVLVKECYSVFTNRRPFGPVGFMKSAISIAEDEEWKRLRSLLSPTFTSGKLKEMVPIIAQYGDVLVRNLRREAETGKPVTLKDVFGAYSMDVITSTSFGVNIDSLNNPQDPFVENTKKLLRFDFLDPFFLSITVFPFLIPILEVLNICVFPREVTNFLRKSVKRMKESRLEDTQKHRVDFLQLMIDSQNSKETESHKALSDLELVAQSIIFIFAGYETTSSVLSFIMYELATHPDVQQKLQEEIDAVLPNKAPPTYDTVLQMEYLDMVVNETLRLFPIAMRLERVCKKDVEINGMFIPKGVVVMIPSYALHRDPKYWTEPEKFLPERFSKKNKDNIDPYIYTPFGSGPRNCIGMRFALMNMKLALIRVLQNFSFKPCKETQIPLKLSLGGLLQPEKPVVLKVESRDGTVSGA

[7] = Inhibition of P-glycoprotein at 100 uM
Summary of the method: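 P-glycoprotein inhibition tested at 100 μM compound.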

[8] = Apparent permeability from apical to basolateral side of human Caco2/TC7 cells; type: ADME, cell-based; conditions: Caco-2
Summary of the method: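 Caco-2 TC7 monolayers, apical to basolateral transport at pH 6.5 apical/7.4 basolateral.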

[9] = Octanol-water partition coefficient, log D of the compound at pH 7.4 by HPLC analysis; type: physicochemical
Summary of the method: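 Distribution between n-octanol and water (PBS), pH 7.4, determined experimentally.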

[10] = Apparent permeability across methotrexate treated human HT-29 cells; type: ADME, cell-based
Summary of the method: (§1)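 HT29-MTX mucus-producing cells, passage 32, grown 23 days (TEER > 750 Ω cm²). Compound at 100 μM (10 mM DMSO stock diluted 1:100 in buffer). […] Non-permeated drug measured for recovery. Monolayer integrity checked by 20 μM carboxyfluorescein after 1 h and TEER.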

[11] = Permeability across methotrexate treated human HT-29 cells assessed as compound recovery; type: ADME, cell-based; conditions: read-out: Activity; summary of the method: as §1

SMILES	pEC50 [1]	Efficacy [2] [%]	further results
O=C(O)CCc1ccc(C#Cc2cccnc2Cl)cc1	6.22	91	
O=C(O)CCc1ccc(C#Cc2ccnc(F)c2)cc1	6.29	98	
Cc1c(C#Cc2ccc(CCC(=O)O)cc2)ccnc1Cl	6.87	101	
O=C(O)CCc1ccc(C#Cc2ccnc(Oc3ccccc3)c2)cc1	6.32	94	
Cc1cc(C#Cc2ccc(CCC(=O)O)cc2)nc(Cl)n1	5.56	110	
O=C(O)CCc1ccc(C#Cc2ccnc(Cl)n2)cc1	5.04	131	
O=C(O)CCc1ccc(C#Cc2ncccc2[N+](=O)[O-])cc1		87	
O=C(O)CCc1ccc(C#Cc2ccncc2)cc1	5.39	100	
COc1nccc(C#Cc2ccc(CCC(=O)O)cc2)n1	5.02	109	
Cc1cccc(C#Cc2ccc(CCC(=O)O)cc2)n1	5.21	108	
Cc1ccccc1-c1cc(C#Cc2ccc(CCC(=O)O)cc2)ccn1	5.97	92	
O=C(O)CCc1ccc(C#Cc2ccnc(Cl)c2)cc1	6.53	94	
O=C(O)CCc1ccc(C#Cc2cccnc2)cc1	5.22	96	
Cc1ccccc1C#Cc1ccc(CCC(=O)O)cc1	7.34	102	solubility [3]: 174 µM (≈ 46 µg/mL); logD [4]: 2.34; remaining at 288 h [5]: 99.9%; fraction unbound [6]: 0.023; Stability (Liver): 26%; inhibition at 10 µM (CYP1A2): -8%; inhibition at 10 µM (CYP2C9): -25%; inhibition at 10 µM (CYP2C19): -1%; inhibition at 10 µM (CYP2D6): 0%; inhibition at 10 µM (CYP3A4): -4%; inhibition [7]: 6.6%; Papp A→B [8]: 87 ×10⁻⁶ cm/s; logD [9]: 2.34
O=C(O)C1CC1c1ccc(C#Cc2cc(Cl)nc(Cl)c2)cc1 (racemic)		96	
Cc1cnc(Cl)nc1C#Cc1ccc(CCC(=O)O)cc1	5.37	121	

SMILES	pEC50 [1]	Efficacy [2] [%]	further results
Cc1ccsc1C#Cc1ccc(CCC(=O)O)cc1	7.12	100	
O=C(O)CCc1ccc(C#Cc2cccs2)cc1	6.60	97	
Cc1cnc(F)cc1C#Cc1ccc(CCC(=O)O)cc1	6.75	99	
Cc1cnc(F)c(C#Cc2ccc(CCC(=O)O)cc2)c1	6.18	98	
Cc1c(C#Cc2ccc(CCC(=O)O)cc2)ccnc1F	6.92	101	
C=CCc1c(C#Cc2ccc(CCC(=O)O)cc2)ccnc1Cl	6.50	97	
O=C(O)CCc1ccc(C#Cc2ccnc3cc(Cl)ccc23)cc1	7.10	125	
O=C(O)CCc1ccc(C#Cc2cncs2)cc1	5.41	99	
O=C(O)CCc1ccc(C#Cc2ccccn2)cc1	4.88	98	
O=C(O)CCc1ccc(C#Cc2ccnc(-c3ccccc3)c2)cc1	6.73	97	
Cc1cc(C#Cc2ccc(CCC(=O)O)cc2)ccn1		102	
O=C(O)CCc1ccc(C#Cc2ccc(Cl)nc2)cc1	6.15	98	
COc1cc(C#Cc2ccc(CCC(=O)O)cc2)ccn1	6.28	98	
Cc1c(C#Cc2ccc(CCC(=O)O)cc2)cc(Cl)nc1Cl	7.36	91	
CC(C(=O)O)c1cccc(C(=O)c2ccccc2)c1 (centres undefined) [KETOPROFEN]			Papp [10]: 15.1 ×10⁻⁶ cm/s; recovery [11]: 80%
O=C(O)CCc1ccc(C#Cc2ccnc(Cl)c2Cc2ccccc2)cc1	6.10	101	
